This is an account of results in ChEMBL document CHEMBL1122650, “Synthesis and central nervous system properties of 2-[(alkoxycarbonyl)amino]-4(5)-phenyl-2-imidazolines” (J Med Chem, 1984).

Activity calls are given as the source filed them. The calls are words filed in the database; no cut-off is given here.

Series [1] deals with Mus musculus. Put plainly: Compound was evaluated in vivo for reserpine hypothermia after oral administration in mouse. Minimum active dose was reported, with the percent reversal at 10 mg/kg in parenthesis. It is filed as functional. Summed up: (§1)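 Male HLa (ICR) BR mice (18-24 g), groups of eight, dosed ip with 5 mg/kg reserpine 2 h before oral test compound given as aqueous solution. Rectal temperature measured hourly; 1-4-h thermia assessed by analysis of variance.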

The species entered for series [2] is Mus musculus. Put plainly: Mouse behavior activity was determined; D = Depressant. In kind it is functional, organism-based. Summed up:
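Male Simonsen (ICR) fBR mice (18-24 g) given 3, 10, 30, 100, 300 or 1000 mg/kg ip as aqueous solution and observed for behaviour in groups of three.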

The species entered for series [3] is Mus musculus. In words: Righting ability was determined in mice […] rapid rolling (aroused). It is filed as functional. Summed up: (§2)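 Male Simonsen (ICR) fBR mice, 18-24 g, groups of ten, dosed with aqueous compound. Righting ability checked before (unaroused) and after (aroused) rapid rolling in the hand; ED50 by Litchfield-Wilcoxon method.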
Series [4] is filed under the species Mus musculus. In words: Righting ability was determined in mice before rapid rolling (unaroused). It is filed as functional. An outline of the steps: as §2
For series [5], the species on record is Mus musculus. In words: Compound was evaluated for maximal electroshock antagonism (MES) against mice (values in parentheses indicates 95% confidence limits). In kind it is functional. Summed up:
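Male HLa (ICR) BR mice, groups of eight to ten, given compound ip as aqueous solution 15 min before transcorneal electroshock (50 mA, 0.2 s). End point was abolition of tonic hind-limb extension; quantal ED50 derived by Litchfield-Wilcoxon.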
A general note: In the maximal electroshock model the usual endpoint is tonic extension of the hind limbs.

The species named for series [6] is Mus musculus. Put plainly: Mouse behavior activity was determined; Inactive. In kind it is functional, organism-based. An outline of the steps:
(§3)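 Male Simonsen (ICR) fBR mice, 18-24 g, groups of three, given 3, 10, 30, 100, 300 or 1000 mg/kg ip as aqueous solution and observed for behavioral profile; deaths followed up to 7 days.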

The species named for series [7] is Mus musculus. Put plainly: Compound was evaluated for maximal electroshock antagonism (MES) against mice; Inactive. It is filed as functional, organism-based. An outline of the steps:
(§4)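 Male HLa (ICR) BR mice, groups of eight to ten, dosed ip (aqueous solution) 15 min before transcorneal electroshock (50 mA, 0.2 s). End point: abolition of tonic hind-limb extension; quantal ED50 by Litchfield-Wilcoxon.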

Series [8] can be described thus: Lethal dose in mouse, in groups of ten. It is filed as toxicity, organism-based. The note with it: in vivo.
A short description of series [9]: HPLC capacity factor (k'). It is filed as ADME.
Series [10] is filed under the species Mus musculus. In words: Mouse behavior activity was determined; Dwk= Depressant Weak. It is filed as functional, organism-based. Summed up:
as §3

The species named for series [11] is Mus musculus. Put plainly: Compound was evaluated for maximal electroshock antagonism (MES) against mice. In kind it is functional. An outline of the steps:
as §4

The species entered for series [12] is Mus musculus. Put plainly: Compound was evaluated for antagonism of reserpine induced hypothermia;I= Inactive. In kind it is functional, organism-based. Summed up:
as §1

Series [13] is described as follows: Compound was evaluated for lethal dose in mouse in groups of ten (values in parentheses indicates 95% confidence limits). The note with it: in vivo. It is filed as toxicity, organism-based.
The species entered for series [14] is Mus musculus. Put plainly: Inhibition of radioactive NE [3H]norepinephrine uptake into mouse heart. In kind it is functional. Summed up:
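Mice dosed ip (aqueous solution) before iv [3H]NE; hearts removed 3 h after label, washed, weighed, dissolved in Protosol and counted as dpm per mg tissue. Dose-response from linear regression.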

The species named for series [15] is Mus musculus. In words: Mouse behavior activity was determined; Dwk=Depressant Weak. In kind it is functional, organism-based. Summed up: as §3
Series [16] relates to Mus musculus. In words: Reserpine hypothermia antagonism in mouse administered perorally with 5 mg/kg of reserpine 2 hour prior to test compound administration. The note with it: route oral. In kind it is functional.
The species named for series [17] is Rattus norvegicus. Put plainly: Inhibition of the 5-HT [14C]5-HT uptake by rat brain slices In vitro. In kind it is functional. Summed up: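 Rat cerebral cortex slices, 5 mg tissue per mL Krebs-Henseleit buffer, incubated at 37 °C with [3H]NE or [14C]5-HT; blanks at 4 °C, undosed controls. Stopped after 20 min by filtration; slice radioactivity counted; IC50 from linear regression of uptake inhibition.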

The species named for series [18] is Rattus norvegicus. In words: Inhibition of the NE [3H]Norepinephrine uptake by rat brain slices In vitro. In kind it is functional.
Series [19] is filed under the species Mus musculus. Put plainly: Evaluated for antagonism of reserpine induced hypothermia. In kind it is functional. An outline of the steps: (§5)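 Male HLa (ICR) BR mice, 18-24 g, in groups of eight; reserpine 5 mg/kg ip given 2 h before oral test compound as aqueous solution. Rectal temperature taken hourly; 1-4-h hypothermia assessed by analysis of variance.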

For series [20], the species on record is Mus musculus. Put plainly: Evaluated for antagonism of reserpine induced hypothermia;I= Inactive. In kind it is functional, organism-based. An outline of the steps:
as §5

For series [21], the species on record is Mus musculus. Put plainly: Compound was evaluated for maximal electroshock antagonism (MES) against mice; Inactive. It is filed as functional, organism-based. An outline of the steps:
as §4

The species named for series [22] is Mus musculus. Put plainly: Mouse behavior activity was determined; D=Depressant. In kind it is functional, organism-based. Summed up: as §3
For series [23], the system named is Mus musculus. In words: Compound was evaluated in vivo for reserpine hypothermia after oral administration in mouse. Minimum active dose was reported; Inactive. It is filed as functional, organism-based. An outline of the steps:
as §5

The species named for series [24] is Mus musculus. In words: Mouse behavior activity was determined; Dwk= Depressant Weak. In kind it is functional, organism-based. Summed up:
as §3

The species entered for series [25] is Mus musculus. In words: Mouse behavior activity was determined;D= Depressant. It is filed as functional, organism-based. An outline of the steps:
as §3

The species entered for series [26] is Mus musculus. Put plainly: Compound was evaluated for antagonism of reserpine induced hypothermia. It is filed as functional. An outline of the steps:
as §5

In series [27] the test system is Mus musculus. Put plainly: Compound was evaluated in vivo for reserpine hypothermia after oral administration in mouse. Minimum active dose was reported; rigidity was potentiated by compound. It is filed as functional, organism-based. Summed up: as §5
The species entered for series [28] is Mus musculus. Put plainly: Mouse behavior activity was determined; S-D=Stimulant-Depressant. It is filed as functional, organism-based. Summed up:
as §3

What is called ED50 is the dose that gives a 50% effect, or the effect in half of the subjects. For orientation: LD50 means the dose at which mortality reaches 50%. By IC50 is commonly meant the concentration that inhibits the measured activity by half. Low readings indicate greater potency in that assay, high ones weaker potency in that assay.

On to `CN1C(=O)CN=C(c2ccccc2)c2cc(Cl)ccc21` [DIAZEPAM], for which the ED50 with Mus musculus [1] came out at 1 mg/kg; in the series listed under Mus musculus [5] it was 7 mg/kg. The Mouse behavior activity entry in the series filed under Mus musculus [2] is recorded as “Depressant”. Besides, the Loss of righting reflex is 136 mg/kg in the series filed under Mus musculus [3] and 67 mg/kg in the series listed under Mus musculus [4].

Regarding `COC(=O)NC1=NC(c2ccc(O)cc2)CN1` (stereo not drawn), the Mouse behavior activity result in the series listed under Mus musculus [6] was “inactive”. In addition, in the series listed under Mus musculus [7], the ED50 result was “inactive”. Besides, in series [8], the 50% lethal dose (LD50) was found to be 700 mg/kg.

For `COC(=O)NC1=NC(c2cccc(Br)c2)CN1` (stereo not drawn), the “Log k'” value in [9] is on record as 0.5. For the same compound, the Mouse behavior activity entry in the series listed under Mus musculus [10] is “Depressant - weak”. Also, the ED50 in the series listed under Mus musculus [11] is roughly 68 mg/kg. In series [8], the LD50 was found to be 300 mg/kg.

Take `CNC1=Nc2ccc(Cl)cc2C(c2ccccc2)=[N+]([O-])C1` [CHLORDIAZEPOXIDE]: the ED50 with Mus musculus [1] worked out at 5 mg/kg. The HYPO result in the series listed under Mus musculus [12] is “inactive”. In addition, the Mouse behavior activity result in the series listed under Mus musculus [2] is recorded as “Depressant”. The median lethal dose (LD50) in series [13] is 254 mg/kg. Besides, the Loss of righting reflex was 140 mg/kg in the series filed under Mus musculus [3] and 53 mg/kg in the series filed under Mus musculus [4].

For `COC(=O)NC1=NC(c2c(Cl)cccc2Cl)CN1` (stereo not drawn), the “Log k'” value in series [9] was 0.3. In addition, the ED50 in the series filed under Mus musculus [14] came to 14.2 mg/kg. Moreover, the Mouse behavior activity result in the series filed under Mus musculus [15] is given as “Depressant”. Also, the ED50 entry in the series listed under Mus musculus [7] is “inactive”. This compound also gave a Reserpine hypothermia in the series on Mus musculus [16] of 0.15 mg/kg. The IC50 in the series listed under Rattus norvegicus [17] and in the series filed under Rattus norvegicus [18] was greater than 100 µM throughout. Besides, the HYPO in the series filed under Mus musculus [19] was less than 0.5 mg/kg. This compound registered an LD50 in [8] of 300 mg/kg.

For the compound `CCCCCCc1ccc(C2CN=C(NC(=O)OC)N2)cc1` (stereo not drawn), in series [9], the “Log k'” value is recorded as 2.28. Besides, the HYPO entry in the series listed under Mus musculus [20] was “inactive”. In addition, in the series filed under Mus musculus [15], the Mouse behavior activity result is listed as “Depressant - weak”. Further, the ED50 result in the series filed under Mus musculus [21] is “inactive”. The compound further came in with a median lethal dose (LD50) in series [8] of 200 mg/kg.

For `CCC(=O)NC1=NC(c2ccccc2)CN1` (stereo not drawn), the “Log k'” value in [9] was 0.17. The Mouse behavior activity result in the series filed under Mus musculus [10] is on record as “Depressant”. This compound displayed an ED50 in the series filed under Mus musculus [11] of 75 mg/kg. For the same compound, the HYPO in the series filed under Mus musculus [19] was greater than 20 mg/kg. Also, the LD50 in series [8] was determined as 500 mg/kg.

In the case of `COC(=O)NC1=NC(c2ccccc2Cl)CN1` (stereo not drawn), the “Log k'” value in series [9] is listed as 0.29. Also, the Mouse behavior activity entry in the series filed under Mus musculus [22] is given as “Depressant”. In the series filed under Mus musculus [11], this compound displayed an ED50 of 50 mg/kg. This compound came in with a Loss of righting reflex in the series filed under Mus musculus [4] of 200 mg/kg. In series [8], this compound registered an LD50 of 500 mg/kg.

As to `COC(=O)NC1=NC(c2ccc(SC)cc2)CN1C` (stereo not drawn), in series [9], the “Log k'” value worked out at 0.61. Also, the ED50 result in the series on Mus musculus [23] was “inactive”. Moreover, in the series filed under Mus musculus [20], the HYPO entry was “inactive”. The ED50 in the series listed under Mus musculus [11] stood at 100 mg/kg.

Turning to `COC(=O)NC1=NC(c2ccc(C)cc2)CN1` (stereo not drawn), the “Log k'” value in [9] was found to be 0.3. For the same compound, the Mouse behavior activity result in the series listed under Mus musculus [24] is on record as “Depressant - weak”. Besides, the ED50 entry in the series listed under Mus musculus [21] is “inactive”. In the series listed under Mus musculus [19], this compound yielded an HYPO greater than 20 mg/kg. Also, the LD50 in series [8] was greater than 1000 mg/kg.

`CCOC(=O)NC1=NC(c2cccc(Cl)c2)CN1C` (stereo not drawn): in [9], the “Log k'” value turned out to be 0.78. In addition, in the series listed under Mus musculus [25], the Mouse behavior activity result is on record as “Depressant”. For the same compound, the HYPO in the series listed under Mus musculus [26] was less than 0.5 mg/kg. The same compound showed an ED50 in the series listed under Mus musculus [11] of 74 mg/kg. This compound gave a Loss of righting reflex in the series filed under Mus musculus [4] of 70 mg/kg. The compound further registered an LD50 in series [8] of 300 mg/kg.

Turning to `CCOC(=O)NC1=NC(c2ccccc2)CN1C` (stereo not drawn), in series [9], the “Log k'” value is reported as 0.41. In addition, the 50% effective dose (ED50) in the series listed under Mus musculus [11] was determined as 78 mg/kg. Moreover, the P entry in the series with Mus musculus [27] was “rigidity was potentiated by compound”. The compound further returned a Loss of righting reflex in the series listed under Mus musculus [4] of 100 mg/kg. Further, the Mouse behavior activity entry in the series filed under Mus musculus [28] is recorded as “Stimulant-Depressant”. The same compound displayed an HYPO in the series listed under Mus musculus [19] of less than 0.5 mg/kg. This compound also yielded an LD50 in [8] of 200 mg/kg.

For `COC(=O)NC1=NC(c2cccc(Cl)c2)CN1` (stereo not drawn), the “Log k'” value in [9] is listed as 0.4. Moreover, in the series listed under Mus musculus [24], the Mouse behavior activity entry is “Depressant - weak”. The 50% effect level in the series filed under Mus musculus [11] (ED50) was put at a dose of 48 mg/kg. In addition, in series [8], the LD50 worked out at 300 mg/kg.
